# Activity calls are given as the source filed them. No cut-off for these calls is given here.
# How the values were obtained:
# [1] = tested on: SMMC-7721; assay: Induction of apoptosis in human SMMC-7721 cells assessed as late apoptotic cell level at 5 uM incubated for 48 hrs by FITC/Annexin V staining based flow cytometry (reference value: 6.08%)
# [2] = tested on: SMMC-7721; assay: Induction of apoptosis in human SMMC-7721 cells assessed as necrotic cell level at 5 uM incubated for 48 hrs by FITC/Annexin V staining based flow cytometry (reference value: 2.31%)
# [3] = tested on: Mus musculus; assay: AUC in BALB/C mouse at 10 mg/kg, po or 2 mg/kg, iv by LC-MS/MS method; format: ADME, organism-based, Plasma; conditions: in vivo
# How it was run: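 Female-unspecified BALB/C nude mice (15−20 g, N = 16 per arm); iv bolus 2 mg/kg in 5% DMSO/40% PEG400/55% saline and/or oral gavage 10 mg/kg as 0.445% microcrystalline cellulose microsuspension. Blood sampled at nine (iv) or eight (po) time points into sodium heparin tubes; plasma by LC-MS/MS; noncompartmental analysis.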
# [4] = tested on: Mus musculus; assay: Tmax in BALB/C mouse at 10 mg/kg, po or 2 mg/kg, iv by LC-MS/MS method; format: ADME, organism-based; conditions: in vivo
# How it was run: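 Single-dose PK: iv bolus 2 mg/kg in 5% DMSO/40% PEG400/55% saline and/or oral gavage 10 mg/kg as 0.445% microcrystalline cellulose microsuspension; BALB/C nude mice (15−20 g, N = 16 per arm) or male Sprague−Dawley rats (250 ± 20 g, N = 3). Blood at eight (po) or nine (iv) time points into sodium heparin, plasma by LC-MS/MS, noncompartmental analysis.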
# [5] = tested on: Mus musculus; assay: Toxicity in human Bel7404 cells xenografted BALB/C mouse assessed as body weight loss at 100 mg/kg, po administered every other day for 4 weeks; conditions: in vivo, 672 h
# [6] = tested on: BEL-7404; assay: Antitumor activity against human BEL-7404 cells xenografted in BALB/C mouse assessed as tumor growth inhibition at 100 mg/kg, po administered every other day for 4 weeks; conditions: BEL-7404, po, 672 h, read-out: TGI
# [7] = tested on: SGC-7901; assay: Induction of cell cycle arrest in human SGC7901 cells assessed as accumulation at G1/G2 phase incubated for 24 hrs by flow cytometry; format: functional, cell-based
# How it was run: (§1)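 SGC-7901 cells (1 × 10^5, about 50% confluent) treated 24 h with a concentration series; fixed in chilled 70% ethanol 1 h at 4 °C, stained 1 h at room temperature with propidium iodide (50 μg/mL) plus RNase A and 0.05% Triton X-100; analysed by flow cytometry.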
# [8] = tested on: Mus musculus; assay: Up-regulation of SDC2 gene expression in human hepatocellular carcinoma patient tumor xenografted in BALB/C mouse at 100 mg/kg, po administered every other day for 4 weeks by […]; format: functional, organism-based; design: dose 100 mg/kg
# How it was run: (§2)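 Patient HCC tumor fragments (3 × 3 × 3 mm3) implanted subcutaneously in female BALB/c nu/nu mice; at ~200 (150−250) mm3 dosed orally Q2D 100 mpk in 15% Kleptose pH 4.5 tartaric buffer for about four weeks. Tumor RNA (TRIzol, DNase I) run on 22-gene qRT-PCR array, normalized to GAPDH/β-glucuronidase by ΔCt, fold change versus day 0.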
# [9] = tested on: Mus musculus; assay: Up-regulation of PYCARD gene expression in human hepatocellular carcinoma patient tumor xenografted in BALB/C mouse at 100 mg/kg, po administered every other day for 4 weeks by […]; format: functional, organism-based; design: dose 100 mg/kg
# How it was run: as §2
# [10] = tested on: Mus musculus; assay: Up-regulation of TIMP3 gene expression in human hepatocellular carcinoma patient tumor xenografted in BALB/C mouse at 100 mg/kg, po administered every other day for 4 weeks by […]; format: functional, organism-based; design: dose 100 mg/kg
# How it was run: as §2
# [11] = tested on: Mus musculus; assay: Up-regulation of CDKN1A gene expression in human hepatocellular carcinoma patient tumor xenografted in BALB/C mouse at 100 mg/kg, po administered every other day for 4 weeks by […]; format: functional, organism-based; design: dose 100 mg/kg
# How it was run: as §2
# [12] = tested on: Mus musculus; assay: Up-regulation of SPINT2 gene expression in human hepatocellular carcinoma patient tumor xenografted in BALB/C mouse at 100 mg/kg, po administered every other day for 4 weeks by […]; format: functional, organism-based; design: dose 100 mg/kg
# How it was run: as §2
# [13] = tested on: SGC-7901; assay: Inhibition of Class 1 histone deacetylase in human SGC7901 cells assessed as histone H3 acetylation at 0.6 to 5 uM incubated for 24 hrs by Western blot method; format: cell-based
# How it was run: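 SGC-7901 cells (1 × 10^6) seeded overnight, treated 24 h at indicated concentrations; lysed on ice with protease inhibitor, 15 000 g supernatant; 30 μg protein by SDS-PAGE, nitrocellulose, antibody probing for acetylated histone H3 and p21, ECL detection.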
# [14] = tested on: Mus musculus; assay: Up-regulation of CDKN1C gene expression in human hepatocellular carcinoma patient tumor xenografted in BALB/C mouse at 100 mg/kg, po administered every other day for 4 weeks by […]; format: functional, organism-based; design: dose 100 mg/kg
# How it was run: as §2
# [15] = tested on: Mus musculus; assay: Up-regulation of IGFBP3 gene expression in human hepatocellular carcinoma patient tumor xenografted in BALB/C mouse at 100 mg/kg, po administered every other day for 4 weeks by […]; format: functional, organism-based; design: dose 100 mg/kg
# How it was run: as §2
# [16] = tested on: Mus musculus; assay: Up-regulation of HIC1 gene expression in human hepatocellular carcinoma patient tumor xenografted in BALB/C mouse at 100 mg/kg, po administered every other day for 4 weeks by […]; format: functional, organism-based; design: dose 100 mg/kg
# How it was run: as §2
# [17] = tested on: Mus musculus; assay: Down-regulation of WNT5A gene expression in human hepatocellular carcinoma patient tumor xenografted in BALB/C mouse at 100 mg/kg, po administered every other day for 4 weeks by […]; format: functional, organism-based; design: dose 100 mg/kg
# How it was run: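 Patient-derived HCC xenografts dosed 100 mpk Q2D PO; tumor total RNA (TRIzol, DNase I treated, column-purified) run on a customized 22-gene qRT-PCR array; ΔCt against mean of GAPDH and β-glucuronidase, fold-change relative to day 0 (pre-treatment).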
# [18] = tested on: Mus musculus; assay: Up-regulation of CDH1 gene expression in human hepatocellular carcinoma patient tumor xenografted in BALB/C mouse at 100 mg/kg, po administered every other day for 4 weeks by […]; format: functional, organism-based; design: dose 100 mg/kg
# How it was run: as §2
# [19] = tested on: SGC-7901; assay: Induction of cell cycle arrest in human SGC7901 cells assessed as reduction in accumulation at S phase incubated for 24 hrs by flow cytometry; format: functional, cell-based
# How it was run: as §1
# [20] = tested on: Mus musculus; assay: Up-regulation of SOCS1 gene expression in human hepatocellular carcinoma patient tumor xenografted in BALB/C mouse at 100 mg/kg, po administered every other day for 4 weeks by […]; format: functional, organism-based; design: dose 100 mg/kg
# How it was run: as §2
# [21] = tested on: Mus musculus; assay: Up-regulation of CDKN2B gene expression in human hepatocellular carcinoma patient tumor xenografted in BALB/C mouse at 100 mg/kg, po administered every other day for 4 weeks by […]; format: functional, organism-based; design: dose 100 mg/kg
# How it was run: as §2
# [22] = molecular target: Voltage-gated inwardly rectifying potassium channel KCNH2 (Homo sapiens, UniProt Q12809); assay: Inhibition of human ERG expressed in CHO cells by patch clamp method; format: cell-based
# Voltage-gated inwardly rectifying potassium channel KCNH2, sequence (Q12809 whole entry): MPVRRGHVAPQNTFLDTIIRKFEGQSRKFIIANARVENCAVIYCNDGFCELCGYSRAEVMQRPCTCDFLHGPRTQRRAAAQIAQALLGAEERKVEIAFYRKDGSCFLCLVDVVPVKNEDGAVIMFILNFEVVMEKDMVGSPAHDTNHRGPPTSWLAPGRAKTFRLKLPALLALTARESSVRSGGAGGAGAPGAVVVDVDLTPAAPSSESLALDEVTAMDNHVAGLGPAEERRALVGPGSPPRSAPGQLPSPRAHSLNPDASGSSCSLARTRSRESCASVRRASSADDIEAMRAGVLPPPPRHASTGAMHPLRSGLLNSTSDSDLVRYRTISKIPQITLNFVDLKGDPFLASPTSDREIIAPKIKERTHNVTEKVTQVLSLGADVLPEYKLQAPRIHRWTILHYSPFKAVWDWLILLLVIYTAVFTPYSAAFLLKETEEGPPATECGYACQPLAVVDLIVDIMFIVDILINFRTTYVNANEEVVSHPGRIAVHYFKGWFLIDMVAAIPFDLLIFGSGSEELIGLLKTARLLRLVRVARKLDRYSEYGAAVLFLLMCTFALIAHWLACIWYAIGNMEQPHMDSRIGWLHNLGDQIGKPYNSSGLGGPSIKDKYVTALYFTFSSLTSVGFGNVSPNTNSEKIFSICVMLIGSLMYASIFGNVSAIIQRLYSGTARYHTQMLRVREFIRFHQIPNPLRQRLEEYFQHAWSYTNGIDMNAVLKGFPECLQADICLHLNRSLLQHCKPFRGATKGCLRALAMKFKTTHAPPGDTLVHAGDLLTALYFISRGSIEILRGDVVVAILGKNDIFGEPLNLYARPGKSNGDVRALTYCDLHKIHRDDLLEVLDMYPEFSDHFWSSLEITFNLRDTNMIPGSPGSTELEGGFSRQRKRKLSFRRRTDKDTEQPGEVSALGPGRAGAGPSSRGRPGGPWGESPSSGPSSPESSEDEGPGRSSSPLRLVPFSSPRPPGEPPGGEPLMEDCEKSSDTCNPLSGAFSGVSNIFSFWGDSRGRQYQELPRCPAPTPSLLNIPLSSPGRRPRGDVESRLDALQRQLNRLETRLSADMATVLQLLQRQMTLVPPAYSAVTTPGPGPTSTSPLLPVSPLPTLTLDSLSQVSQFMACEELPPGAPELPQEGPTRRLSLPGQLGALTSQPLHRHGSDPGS
smiles,measurement,setting,value
CN1C[C@H](C(=O)Nc2ccc(Cl)cc2)[C@@H](c2ccc(/C=C/C(=O)Nc3ccccc3N)cc2)C1 [listing 1 of 2 here],Activity,[1],36.17%
same,Activity,[2],15.41%
same,AUC,[3],6316 ng·h/mL
same,Tmax,[4],15 min
same,Activity,[5],< 10%
same,inhibition in vivo at 100 mg/kg,[6],> 60%
CN1C[C@H](C(=O)Nc2ccc(Cl)cc2)[C@@H](c2ccc(/C=C/C(=O)Nc3ccccc3N)cc2)C1 [listing 2 of 2 here],Activity,[7],Dose-dependent effect
same,Activity,[8],Active
same,Activity,[9],inactive
same,Activity,[10],Active
same,Activity,[11],Active
same,Activity,[12],inactive
same,inhibition,[13],Dose-dependent effect
same,Activity,[14],Active
same,Activity,[15],Active
same,Activity,[16],inactive
same,Activity,[17],Active
same,Activity,[18],inactive
same,Activity,[19],Dose-dependent effect
same,Activity,[20],Active
same,Activity,[21],Active
CN1C[C@H](C(=O)Nc2ccc(Cl)cc2)[C@@H](c2ccc(/C=C/C(=O)Nc3ccccc3N)cc2F)C1 (racemic),IC50,[22],7 µM

# From ChEMBL document CHEMBL2177000, “Pharmacokinetic optimization of class-selective histone deacetylase inhibitors and identification of associated candidate predictive biomarkers of hepatocellular carcinoma tumor response” (J Med Chem, 2012)
